LYPLA1 counter = LYPLA1 inhibitors, primary screen, counter-screen for PME1 inhibitor project, biochemical, fluorescence polarization, FP-Rh probe ABPP; recombinant LYPLA1; inhibition, % at 5.9 µM; 320,000 tested, 0.16% active;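 active = inhibition above the mean of all tested compounds plus 3 SD, set per campaign, cut at about 14% in these data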;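 note: inhibitors block serine hydrolase probe labeling of LYPLA1 so polarization falls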
Target sequence (O75608 whole entry, looked up): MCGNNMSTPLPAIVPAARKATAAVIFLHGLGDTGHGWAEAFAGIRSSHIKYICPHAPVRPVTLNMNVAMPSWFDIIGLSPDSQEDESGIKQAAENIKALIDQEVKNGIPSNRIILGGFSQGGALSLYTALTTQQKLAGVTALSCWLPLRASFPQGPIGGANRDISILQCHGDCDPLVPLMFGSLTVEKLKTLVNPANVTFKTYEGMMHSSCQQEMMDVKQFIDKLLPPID
PME-1 inh = PME-1 inhibitors via competitive probe labeling, primary screen, biochemical, fluorescence polarization, FP-Rh probe, HTS; Protein phosphatase methylesterase 1 (Homo sapiens), Q9Y570; inhibition, % at 5.9 µM; recombinant PME-1; AID 2130, 2009; 320,000 tested, 0.53% active;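 active = inhibition above the campaign mean of all compounds plus 3 SD, cut at about 26% in these data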;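 note: competitive labeling of PME-1 active site by serine hydrolase directed probe; inhibitors block probe labeling so polarization falls and inhibition rises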
LYPLA2 counter = LYPLA2 inhibitors, primary screen, counter-screen for PME1 inhibitor project, biochemical, fluorescence polarization, FP-Rh probe ABPP; recombinant LYPLA2; inhibition, % at 5.9 µM; Acyl-protein thioesterase 2 (Homo sapiens), O95372; AID 2177, 2009; 320,000 tested, 0.38% active;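 active = inhibition above the screen-wide mean plus 3 SD, limit set per campaign, cut at about 26% in these data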
Target sequence (O95372 whole entry, looked up): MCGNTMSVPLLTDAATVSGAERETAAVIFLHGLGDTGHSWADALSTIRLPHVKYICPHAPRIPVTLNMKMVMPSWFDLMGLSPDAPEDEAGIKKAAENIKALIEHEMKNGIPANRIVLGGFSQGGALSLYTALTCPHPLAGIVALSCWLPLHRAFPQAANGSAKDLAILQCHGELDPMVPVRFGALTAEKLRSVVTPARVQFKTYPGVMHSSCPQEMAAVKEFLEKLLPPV
RBBP9 inhibitor = human RBBP9 inhibitors, primary screen, biochemical, fluorescence polarization, FP-Rh probe, HTS | Serine hydrolase RBBP9 (Homo sapiens), O75884 | recombinant RBBP9 | inhibition, % at 7.94 µM | 220,000 tested, 0.2% active;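 active = inhibition above the campaign mean of all tested compounds plus 3 SD, cut at about 14% in these data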
Target sequence (O75884 whole entry, looked up): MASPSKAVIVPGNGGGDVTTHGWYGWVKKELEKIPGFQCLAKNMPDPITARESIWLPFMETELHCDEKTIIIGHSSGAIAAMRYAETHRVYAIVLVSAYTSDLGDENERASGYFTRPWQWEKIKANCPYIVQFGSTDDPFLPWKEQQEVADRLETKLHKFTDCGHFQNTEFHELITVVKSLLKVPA
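Test system: recombinant human RBBP9; Timing: 30 min then 45 min, 25 °C; Detection: fluorescence polarization; Control set: RBBP9 with DMSO as uninhibited control, no-protein wells as full inhibition; Compound dosing: one concentration, 7.94 µM nominal, 0.794% DMSO; Probe or stimulus: FP-Rh activity-based probe, 375 nM before mixing.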
Fam108B inh = mouse Fam108B serine hydrolase inhibitors, primary screen, counter-screen for RBBP9 inhibitor project, biochemical, fluorescence polarization; recombinant Fam108B, FP-Rh probe fluorescence polarization; AID 1947, 2009; 300,000 tested, 0.33% active; inhibition, % at 9.51 µM;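 active = inhibition above the screen mean inhibition plus 3 SD, computed separately per campaign, cut at about 18% in these data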;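 note: inhibitors lower polarization as less probe binds the enzyme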
PAD4 inh = human PAD4 inhibitors, primary screen, biochemical, fluorescence polarization, 1536-well format. Protein-arginine deiminase type-4 (Homo sapiens), Q9UM07. recombinant PAD4, RCA probe fluorescence polarization. inhibition, % at 6.36 µM. 330,000 tested, 0.41% active;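 active = percent inhibition above a cutoff equal to the mean of all tested compounds plus 3 SD, cut at about 15% in these data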
RBBP9 inh conf = human RBBP9 inhibitors, retest, confirmation, biochemical, fluorescence polarization, FP-Rh probe, triplicate; 410 tested, 36% active; AID 1537, 2009; shares compounds with RBBP9 inhibitor; recombinant RBBP9; inhibition, % at 7.94 µM;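 active = inhibition above the hit cutoff derived for the primary screen, cut at about 15% in these data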
Of the large screens only hits and unclear results are named; the others gave an inactive call (follow-up assays come after a bar, where shown). In the library only some 1.3% were active in any assay of this set; here they are far more common.

CCc1cccc(NC(=O)CSc2nnc(Cc3ccc(OC)cc3)c(=O)[nH]2)c1	none (no result: RBBP9 inhibitor)
CC1CCN(CCn2c(=S)[nH]c3ccccc3c2=O)CC1	none (no result: RBBP9 inhibitor)
CCOC(=O)C1=C(C)N(c2ccc(C)cc2)C(=O)/C1=C\c1ccc(O)c(OC)c1	RBBP9 inhibitor 15 | RBBP9 inh conf 29
Cc1ccc(S(=O)(=O)Nc2c(NC3CCCCC3)c3ccccc3oc2=O)c(C)c1	none (no result: RBBP9 inhibitor)
Fc1cccc2sc(Nc3nc4cc5c(cc4s3)OCCO5)nc12	PME-1 inh 67
CCOc1ccc(C(=O)NC(C)CCc2ccccc2)cc1 (configuration not stated)	PME-1 inh 39 (no result: RBBP9 inhibitor)
CN=c1scc(-c2ccco2)n1/N=C/c1ccc(O)c(O)c1	RBBP9 inhibitor 26 (no result: LYPLA1 counter, PME-1 inh, LYPLA2 counter, Fam108B inh, PAD4 inh) | RBBP9 inh conf inactive
Cc1ccc(OCCn2cnc3cc([N+](=O)[O-])ccc3c2=O)cc1	none
CCCCSc1cnn(-c2ccccc2)c(=O)c1SCCCC	RBBP9 inhibitor 16 | RBBP9 inh conf inactive
C=CCOC(=O)C1=C[C@H](c2csc3ccccc23)C[C@H](OCc2ccc(CO)cc2)O1	none (no result: RBBP9 inhibitor)
Cc1nc2ccccc2c(=O)n1/N=C/c1c(O)ccc2oc3c(c12)CCCC3	RBBP9 inhibitor 19 | RBBP9 inh conf inactive
C/C(=N\O)c1ccc2c3ccccc3n(C)c2c1	none
O=c1ccc2[n+]([O-])c3ccc(O)cc3oc-2c1	RBBP9 inhibitor active (no result: LYPLA1 counter, PME-1 inh, LYPLA2 counter, Fam108B inh, PAD4 inh) | RBBP9 inh conf inactive
Cc1ccc(NCC(=O)N/N=C/c2cccn2C)cc1	RBBP9 inhibitor 17 | RBBP9 inh conf inactive
O=C(NNC(=O)c1ccc(Br)s1)c1cccc(Cl)c1	none (no result: RBBP9 inhibitor, Fam108B inh)
CN(C(=O)/C=C/c1ccco1)c1ccccc1C(=O)O	RBBP9 inhibitor 17 | RBBP9 inh conf inactive
CC(=O)Nc1c(F)cc(Br)cc1F	RBBP9 inhibitor 16 | RBBP9 inh conf inactive
O=[N+]([O-])c1ccc(NCCCNS(=O)(=O)c2ccc(Cl)cc2)c(Cl)c1	LYPLA2 counter 27
CC1(C)c2ssc(=S)c2-c2ccccc2N1C(=O)CSC1=NCCS1	none
Cc1ccc(NC(=O)N2N=C(c3ccc(F)cc3)CC2c2ccc(F)cc2)cc1 (configuration not stated)	none
O=C(Cn1ccc([N+](=O)[O-])n1)N1CCCCCC1	RBBP9 inhibitor 16 | RBBP9 inh conf inactive
COc1cccc(NC(=O)Cn2c(=O)n(-c3ccccc3)c(=O)c3oc4ccccc4c32)c1	RBBP9 inhibitor 16 | RBBP9 inh conf inactive
COc1ccc(NC(=O)C2CSC3c4ccccc4C(=O)N23)cc1 (configuration not stated)	RBBP9 inhibitor 14 | RBBP9 inh conf inactive
Cc1[nH][nH]c(=O)c1C(c1ccc(-c2ccc(Cl)c(Cl)c2)o1)c1c(C)[nH][nH]c1=O	none
Cc1nc2ccccc2nc1SCC(=O)c1ccccc1	none
CC(NC(=O)COc1cccnc1[N+](=O)[O-])c1ccc(Cl)cc1 (configuration not stated)	none (no result: RBBP9 inhibitor)
Fc1cc(F)c2nc(Nc3nc4cc5c(cc4s3)OCO5)sc2c1	PME-1 inh 49
CCc1cccc2c(C(=O)COC(=O)c3ccc([N+](=O)[O-])s3)c[nH]c12	PME-1 inh 29
CC(=O)C(C(C)=O)c1c(Cl)c(O)c(O)c2c(C(=O)c3ccccc3)coc12	RBBP9 inhibitor 26 | RBBP9 inh conf 34
COc1ccc2c(c1)O[C@@H](c1cccc(C(F)(F)F)c1)[C@H](O)C2=O	none
O=c1ccc(N=Nc2ccccc2)ccc1O	RBBP9 inhibitor 18 | RBBP9 inh conf inactive
Cn1c(SCC(=O)Nc2ccc3cn[nH]c3c2)nnc1-c1cnccn1	none
COc1ccc(CN2CCNC(=O)C2CC(=O)NCCC2=CCCCC2)c(F)c1 (configuration not stated)	none (no result: RBBP9 inhibitor)
Cc1cccc(Nc2nnc(SCC(=O)c3ccc(O)cc3O)s2)c1	none (no result: RBBP9 inhibitor)
O=c1cc(O)c2ccc(O)cc2o1	none
O=C(O)C1=C[C@H](c2coc3ccccc3c2=O)C[C@H](OCc2ccc(CO)cc2)O1	none
O=c1cc(-c2cccc3ccccc23)[nH][nH]1	none
Oc1ccc(N=Nc2cccc(Cl)c2)cc1C=Nc1ccc(N2CCOCC2)cc1	none (no result: LYPLA1 counter, PME-1 inh, LYPLA2 counter, Fam108B inh, PAD4 inh)
Cc1cccc(N2CCN(C(=O)Cn3sc4nc(C)cc(C)c4c3=O)CC2C)c1 (configuration not stated)	RBBP9 inhibitor 19 | RBBP9 inh conf 34
CCC(=O)Oc1ccc2c(C)cc(=O)oc2c1C(=O)CC	RBBP9 inhibitor 18 | RBBP9 inh conf inactive
CNC(=S)/N=C/NOCc1ccc(Cl)cc1Cl	none
COc1ccc(NC(=O)CCC(=O)OCC(=O)c2ccc(Oc3ccc([N+](=O)[O-])cc3)cc2)cc1	LYPLA2 counter 26
CC(C)NC(=O)CCS(=O)(=O)c1ccc(Br)s1	RBBP9 inhibitor 18 | RBBP9 inh conf inactive
Cc1ccc(CC(=O)N2CCN(c3ccc([N+](=O)[O-])cc3)CC2)cc1	none (no result: RBBP9 inhibitor)
CSc1ccccc1C(=O)C1CCCN(Cc2cnn(-c3ccccc3)c2)C1 (configuration not stated)	RBBP9 inhibitor 18 | RBBP9 inh conf inactive
O=C(CSc1ccc2ccccc2n1)c1ccccc1	RBBP9 inhibitor 18 | RBBP9 inh conf inactive
COc1cc(CN2CCN(c3ccccc3F)CC2)cc(OC)c1O	RBBP9 inhibitor 15 | RBBP9 inh conf inactive
C=CCN=c1scc(C)n1/N=C/c1ccc(O)c(O)c1	RBBP9 inhibitor 23 | RBBP9 inh conf 24
CN(Cc1nc(-c2cccnc2)no1)S(=O)(=O)c1ccc2ccccc2c1	none
Clc1ccc(-c2nn3c(-c4ccccc4)nnc3s2)cc1	RBBP9 inhibitor 17 | RBBP9 inh conf inactive
O=C1C(C2=NC(c3ccccn3)C3C(=O)N(c4ccccc4)C(=O)C23)=C(O)c2ccccc21 (configuration not stated)	RBBP9 inhibitor 60 | RBBP9 inh conf inactive
O=C(CSc1nc2ccccc2c(=O)[nH]1)Nc1ccc(N2CCOCC2)c(Cl)c1	none (no result: RBBP9 inhibitor)
COc1ccc2nc(/C=N/NC(=O)[C@H](C)NC(=O)OC(C)(C)C)ccc2c1	none
CC(=O)Nc1ccc2nc(NC(=O)c3ccc([N+](=O)[O-])o3)sc2c1	none (no result: RBBP9 inhibitor)
